ChEMBL document CHEMBL1144800, “Synthesis and antimicrobial properties of monensin A esters” (2008)
Converted amounts (≈) assume the structure as drawn. The source made the active and inactive calls. The calls are words filed in the database; no cut-off is given here.

Legend:
Proteus vulgaris = assay: Antibacterial activity against Proteus vulgaris NCTC 4635 at 400 ug/disc after 18 hrs by disc diffusion assay; type: functional, organism-based
Method in brief: (§1)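 Disc diffusion on Mueller–Hinton II agar per CLSI guidelines. Compound in ethanol applied to 9 mm filter paper discs at 400 µg per disc, then dried and placed on the agar surface. Growth inhibition zone diameter read after 18 h at 35 °C.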

[1] = test system: Staphylococcus epidermidis; assay: Antibacterial activity against Staphylococcus epidermidis ATCC 12228 after 18 hrs by serial agar dilution method; type: functional; settings: ATCC 12228, 18 h
Method in brief: (§2)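 MIC by twofold serial agar dilution in Mueller–Hinton II agar per CLSI, run only for compounds that gave an inhibition zone in disc assay. Compounds dissolved in DMSO, tested at 3.125–400 µg/ml in agar. Final inoculum 10^4 CFU/ml. […] DMSO control included.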

Bacillus subtilis [2] = assay: Antibacterial activity against Bacillus subtilis ATCC 6633 after 18 hrs by serial agar dilution method; type: functional; settings: ATCC 6633, 18 h; method in brief: as §2
Staphylococcus aureus [3] = assay: Antibacterial activity against Staphylococcus aureus ATCC 6538 after 18 hrs by serial agar dilution method; type: functional; settings: ATCC 6538, 18 h; method in brief: as §2
Micrococcus luteus [4] = assay: Antibacterial activity against Micrococcus luteus ATCC 10240 at 400 ug/disc after 18 hrs by disc diffusion assay; type: functional; settings: ATCC 10240, 18 h, read-out: IZ; method in brief: as §1
Escherichia coli [5] = assay: Antibacterial activity against Escherichia coli NCTC 8196 at 400 ug/disc after 18 hrs by disc diffusion assay; type: functional, organism-based; method in brief: as §1
Pseudomonas aeruginosa [6] = assay: Antibacterial activity against Pseudomonas aeruginosa ATCC 15442 at 400 ug/disc after 18 hrs by disc diffusion assay; type: functional, organism-based; method in brief: as §1
Staphylococcus aureus [7] = assay: Antibacterial activity against Staphylococcus aureus ATCC 29213 at 400 ug/disc after 18 hrs by disc diffusion assay; type: functional; settings: ATCC 29213, 18 h, read-out: IZ; method in brief: as §1
Enterococcus hirae [8] = assay: Antibacterial activity against Enterococcus hirae ATCC 10541 after 18 hrs by serial agar dilution method; type: functional; settings: ATCC 10541, 18 h
Method in brief: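 Twofold serial agar dilution MIC in Mueller–Hinton II agar (CLSI), run only for compounds that gave an inhibition zone in disc assay. DMSO solutions tested at 3.125–400 µg/ml in agar. Final inoculum 10^5 CFU/ml. Read after 18 h at 35 °C. DMSO control included.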

Bacillus subtilis [9] = assay: Antibacterial activity against Bacillus subtilis ATCC 6633 at 400 ug/disc after 18 hrs by disc diffusion assay; type: functional; settings: ATCC 6633, 18 h, read-out: IZ; method in brief: as §1
Escherichia coli [10] = assay: Antibacterial activity against Escherichia coli ATCC 25922 at 400 ug/disc after 18 hrs by disc diffusion assay; type: functional, organism-based; method in brief: as §1
Candida albicans [11] = assay: Antifungal activity against Candida albicans ATCC 10231 at 400 ug/disc after 24 hrs by disc diffusion assay; type: functional
Method in brief: (§3)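 Disc diffusion on RPMI agar with 2% glucose per CLSI guidelines. Discs 9 mm filter paper, loaded from ethanol solution with 400 µg compound, dried before placing on the agar. Inhibition zone diameter read after incubation at 35 °C. Fluconazole control at 25 µg per disc.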

Pseudomonas aeruginosa [12] = assay: Antibacterial activity against Pseudomonas aeruginosa NCTC 6749 at 400 ug/disc after 18 hrs by disc diffusion assay; type: functional, organism-based; method in brief: as §1
Escherichia coli [13] = assay: Antibacterial activity against Escherichia coli ATCC 10538 at 400 ug/disc after 18 hrs by disc diffusion assay; type: functional, organism-based; method in brief: as §1
Staphylococcus aureus [14] = assay: Antibacterial activity against Staphylococcus aureus NCTC 4163 after 18 hrs by serial agar dilution method; type: functional; settings: NCTC 4163, 18 h; method in brief: as §2
Bacillus cereus [15] = assay: Antibacterial activity against Bacillus cereus ATCC 11778 at 400 ug/disc after 18 hrs by disc diffusion assay; type: functional; settings: ATCC 11778, 18 h, read-out: IZ; method in brief: as §1
Candida albicans [16] = assay: Antifungal activity against Candida albicans ATCC 90028 at 400 ug/disc after 24 hrs by disc diffusion assay; type: functional; method in brief: as §3
Staphylococcus aureus [17] = assay: Antibacterial activity against Staphylococcus aureus ATCC 25923 after 18 hrs by serial agar dilution method; type: functional; settings: ATCC 25923, 18 h; method in brief: as §2
Pseudomonas aeruginosa [18] = assay: Antibacterial activity against Pseudomonas aeruginosa ATCC 27853 at 400 ug/disc after 18 hrs by disc diffusion assay; type: functional, organism-based; method in brief: as §1
[19] = test system: Bordetella bronchiseptica; assay: Antibacterial activity against Bordetella bronchiseptica ATCC 4617 at 400 ug/disc after 18 hrs by disc diffusion assay; type: functional, organism-based; method in brief: as §1
Micrococcus luteus [20] = assay: Antibacterial activity against Micrococcus luteus ATCC 10240 after 18 hrs by serial agar dilution method; type: functional; settings: ATCC 10240, 18 h; method in brief: as §2
Staphylococcus aureus [21] = assay: Antibacterial activity against Staphylococcus aureus ATCC 6538 at 400 ug/disc after 18 hrs by disc diffusion assay; type: functional; settings: ATCC 6538, 18 h, read-out: IZ; method in brief: as §1
Enterococcus hirae [22] = assay: Antibacterial activity against Enterococcus hirae ATCC 10541 at 400 ug/disc after 18 hrs by disc diffusion assay; type: functional; method in brief: as §1
Micrococcus luteus [23] = assay: Antibacterial activity against Micrococcus luteus ATCC 9341 at 400 ug/disc after 18 hrs by disc diffusion assay; type: functional; settings: ATCC 9341, 18 h, read-out: IZ; method in brief: as §1
Staphylococcus aureus [24] = assay: Antibacterial activity against Staphylococcus aureus NCTC 4163 at 400 ug/disc after 18 hrs by disc diffusion assay; type: functional; settings: NCTC 4163, 18 h, read-out: IZ; method in brief: as §1
Candida parapsilosis [25] = assay: Antifungal activity against Candida parapsilosis ATCC 22019 at 400 ug/disc after 24 hrs by disc diffusion assay; type: functional; method in brief: as §3
Micrococcus luteus [26] = assay: Antibacterial activity against Micrococcus luteus ATCC 9341 after 18 hrs by serial agar dilution method; type: functional; settings: ATCC 9341, 18 h; method in brief: as §2
Staphylococcus aureus [27] = assay: Antibacterial activity against Staphylococcus aureus ATCC 29213 after 18 hrs by serial agar dilution method; type: functional; settings: ATCC 29213, 18 h; method in brief: as §2
Staphylococcus aureus [28] = assay: Antibacterial activity against Staphylococcus aureus ATCC 25923 at 400 ug/disc after 18 hrs by disc diffusion assay; type: functional; settings: ATCC 25923, 18 h, read-out: IZ; method in brief: as §1
[29] = test system: Staphylococcus epidermidis; assay: Antibacterial activity against Staphylococcus epidermidis ATCC 12228 at 400 ug/disc after 18 hrs by disc diffusion assay; type: functional; settings: ATCC 12228, 18 h, read-out: IZ; method in brief: as §1
Bacillus cereus [30] = assay: Antibacterial activity against Bacillus cereus ATCC 11778 after 18 hrs by serial agar dilution method; type: functional; settings: ATCC 11778, 18 h; method in brief: as §2
Candida albicans [31] = assay: Antifungal activity against Candida albicans ATCC 10231 after 24 hrs by serial agar dilution method; type: functional; settings: ATCC 10231, 24 h
Method in brief: (§4)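 Yeast MIC by twofold serial agar dilution on RPMI agar with 2% glucose (CLSI), run only for compounds that gave an inhibition zone in disc assay. Compounds in DMSO, 3.125–400 µg/ml in agar. Final inoculum 10^4 CFU/ml. […] Fluconazole and DMSO controls included.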

Candida parapsilosis [32] = assay: Antifungal activity against Candida parapsilosis ATCC 22019 after 24 hrs by serial agar dilution method; type: functional; settings: Lodderomyces parapsilosis, ATCC 22019, 24 h
Method in brief: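 Twofold serial agar dilution per CLSI on RPMI agar with 2% glucose. Agents were dissolved in DMSO and tested at 3.125–400 µg/ml in the solid medium, with a DMSO control. Final inoculum was 10^4 CFU/mL.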

Candida albicans [33] = assay: Antifungal activity against Candida albicans ATCC 90028 after 24 hrs by serial agar dilution method; type: functional; settings: ATCC 90028, 24 h; method in brief: as §4

| Structure (SMILES) | Activity (Proteus vulgaris) | MIC [1] [µg/mL] | MIC (Bacillus subtilis [2]) [µg/mL] | MIC (Staphylococcus aureus [3]) [µg/mL] | zone of inhibition at 400 µg/disc (Micrococcus luteus [4]) [mm] | Activity (Escherichia coli [5]) | Activity (Pseudomonas aeruginosa [6]) | zone of inhibition at 400 µg/disc (Staphylococcus aureus [7]) [mm] | MIC (Enterococcus hirae [8]) [µg/mL] | zone of inhibition at 400 µg/disc (Bacillus subtilis [9]) [mm] | Activity (Escherichia coli [10]) | Activity (Pseudomonas aeruginosa [12]) | Activity (Escherichia coli [13]) | MIC (Staphylococcus aureus [14]) [µg/mL] | zone of inhibition at 400 µg/disc (Bacillus cereus [15]) [mm] | MIC (Staphylococcus aureus [17]) [µg/mL] | Activity (Pseudomonas aeruginosa [18]) | Activity [19] | MIC (Micrococcus luteus [20]) [µg/mL] | zone of inhibition at 400 µg/disc (Staphylococcus aureus [21]) [mm] | also measured |
| --- | --- | --- | --- | --- | --- | --- | --- | --- | --- | --- | --- | --- | --- | --- | --- | --- | --- | --- | --- | --- | --- |
| CC[C@@]1([C@@H]2O[C@@H]([C@H]3O[C@@](O)(CO)[C@H](C)C[C@@H]3C)C[C@@H]2C)CC[C@H]([C@]2(C)CC[C@]3(C[C@H](O)[C@@H](C)[C@@H]([C@@H](C)[C@@H](OC)[C@H](C)C(=O)O)O3)O2)O1 [MONENSIN] | inactive | 2 (≈ 2.98 µM) | 1 (≈ 1.49 µM) | 2 (≈ 2.98 µM) | 12 | inactive | inactive | 18 | 12.5 (≈ 18.6 µM) | 22 | inactive | inactive | inactive | 2 (≈ 2.98 µM) | 18 | 1 (≈ 1.49 µM) | inactive | inactive | 2 (≈ 2.98 µM) | 20 | Activity (Candida albicans [11]): inactive; Activity (Candida albicans [16]): inactive; Activity (Enterococcus hirae [22]): inactive; zone of inhibition at 400 µg/disc (Micrococcus luteus [23]): 12 mm; zone of inhibition at 400 µg/disc (Staphylococcus aureus [24]): 22 mm; Activity (Candida parapsilosis [25]): inactive; MIC (Micrococcus luteus [26]): 4 µg/mL (≈ 5.96 µM); MIC (Staphylococcus aureus [27]): 1 µg/mL (≈ 1.49 µM); zone of inhibition at 400 µg/disc (Staphylococcus aureus [28]): 22 mm; zone of inhibition at 400 µg/disc [29]: 15 mm; MIC (Bacillus cereus [30]): 2 µg/mL (≈ 2.98 µM) |
| CC[C@@]1([C@@H]2O[C@@H]([C@H]3O[C@@](O)(CO)[C@H](C)C[C@@H]3C)C[C@@H]2C)CC[C@H]([C@]2(C)CC[C@]3(C[C@H](O)[C@@H](C)[C@@H]([C@@H](C)[C@@H](OC)[C@H](C)C(=O)OCCN4CCOCC4)O3)O2)O1 | inactive | 12.5 (≈ 15.9 µM) | 6.25 (≈ 7.97 µM) | 12.5 (≈ 15.9 µM) | 18 | inactive | inactive | 25 | 50 (≈ 63.8 µM) | 27 | inactive | inactive | inactive | 12.5 (≈ 15.9 µM) | 25 | 6.25 (≈ 7.97 µM) | inactive | inactive | 12.5 (≈ 15.9 µM) | 23 | MIC (Candida albicans [31]): 200 µg/mL (≈ 255 µM); MIC (Candida parapsilosis [32]): 400 µg/mL (≈ 510 µM); zone of inhibition at 400 µg/disc (Candida albicans [11]; ATCC 10231, 24 h, read-out: IZ): 18 mm; MIC (Candida albicans [33]): 200 µg/mL (≈ 255 µM); zone of inhibition at 400 µg/disc (Candida albicans [16]; ATCC 90028, 24 h, read-out: IZ): 17 mm; zone of inhibition at 400 µg/disc (Enterococcus hirae [22]; ATCC 10541, 18 h, read-out: IZ): 13 mm; zone of inhibition at 400 µg/disc (Micrococcus luteus [23]): 22 mm; zone of inhibition at 400 µg/disc (Staphylococcus aureus [24]): 23 mm; zone of inhibition at 400 µg/disc (Candida parapsilosis [25]; Lodderomyces parapsilosis, ATCC 22019, 24 h, read-out: IZ): 14 mm; MIC (Micrococcus luteus [26]): 25 µg/mL (≈ 31.9 µM); MIC (Staphylococcus aureus [27]): 6.25 µg/mL (≈ 7.97 µM); zone of inhibition at 400 µg/disc (Staphylococcus aureus [28]): 20 mm; zone of inhibition at 400 µg/disc [29]: 24 mm; MIC (Bacillus cereus [30]): 6.25 µg/mL (≈ 7.97 µM) |
